# Test results: ChEMBL document CHEMBL1811793, “Induced production of N-formyl alkaloids from Aspergillus fumigatus by co-culture with Streptomyces peucetius” (J Nat Prod, 2011)
# Calls of active or inactive are those of the source. No cut-off for these calls is given here.
# What was measured:
# [1] = system: Burkholderia thailandensis; assay: Antimicrobial activity against Burkholderia thailandensis at 50 ug/disk by Kirby-Bauer disk diffusion assay; assay type: functional
# SK-OV-3 = assay: Cytotoxicity against human SKOV3 cells; assay type: functional, cell-based
# Method in brief: (§1)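 Run within the NCI-60 human tumour cell line screen panel.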
# Malme-3M = assay: Cytotoxicity against human MALME-3M cells; assay type: functional, cell-based; method in brief: as §1
# NCI-H460 = assay: Cytotoxicity against human NCI-H460 cells; assay type: functional, cell-based; method in brief: as §1
# Candida albicans = assay: Antimicrobial activity against Candida albicans at 50 ug/disk by Kirby-Bauer disk diffusion assay; assay type: functional, organism-based
# Fusarium incarnatum = assay: Antimicrobial activity against Fusarium pallidoroseum at 50 ug/disk by Kirby-Bauer disk diffusion assay; assay type: functional, organism-based
# MOLT-4 = assay: Cytotoxicity against human MOLT4 cells; assay type: functional, cell-based; method in brief: as §1
# U-251 = assay: Cytotoxicity against human U251 cells; assay type: functional, cell-based; method in brief: as §1
# ACHN = assay: Cytotoxicity against human ACHN cells; assay type: functional, cell-based; method in brief: as §1
# Escherichia coli = assay: Antimicrobial activity against Escherichia coli at 50 ug/disk by Kirby-Bauer disk diffusion assay; assay type: functional, organism-based
# SF-295 = assay: Cytotoxicity against human SF295 cells; assay type: functional, cell-based; method in brief: as §1
# HOP-92 = assay: Cytotoxicity against human HOP92 cells; assay type: functional, cell-based; method in brief: as §1
# SK-MEL-5 = assay: Cytotoxicity against human SK-MEL-5 cells; assay type: functional, cell-based; method in brief: as §1
# UACC-62 = assay: Cytotoxicity against human UACC62 cells; assay type: functional, cell-based; method in brief: as §1
# Staphylococcus aureus = assay: Antimicrobial activity against Staphylococcus aureus at 50 ug/disk by Kirby-Bauer disk diffusion assay; assay type: functional, organism-based
# A498 = assay: Cytotoxicity against human A498 cells; assay type: functional, cell-based; method in brief: as §1
# SK-MEL-28 = assay: Cytotoxicity against human SK-MEL-28 cells; assay type: functional, cell-based; method in brief: as §1
Structure (SMILES),Activity [1],Activity (SK-OV-3),Activity (Malme-3M),Activity (NCI-H460),Activity (Candida albicans),Activity (Fusarium incarnatum),Activity (MOLT-4),Activity (U-251),Activity (ACHN),Activity (Escherichia coli),Activity (SF-295),Activity (HOP-92),Activity (SK-MEL-5),Activity (UACC-62),Activity (Staphylococcus aureus),Activity (A498),Activity (SK-MEL-28),IC50 (SK-OV-3) [nM],IC50 (Malme-3M) [nM],IC50 (NCI-H460) [nM],further results
[C-]#[N+]C(=C\c1ccc(OC)cc1)/C(=C/c1ccc(OS(=O)(=O)O)cc1)[N+]#[C-],inactive,inactive,inactive,inactive,inactive,inactive,inactive,inactive,inactive,inactive,inactive,inactive,inactive,inactive,inactive,inactive,inactive,–,–,–,–
COc1ccc(/C=C(NC=O)/C(=C/c2ccc(OC)cc2)NC=O)cc1,–,–,–,–,–,–,–,–,–,–,–,–,–,–,–,–,–,840,650,1120,IC50 (MOLT-4): > 2500 nM; IC50 (U-251): 920 nM; IC50 (ACHN): > 2500 nM; IC50 (SF-295): 700 nM; IC50 (HOP-92): 890 nM; IC50 (SK-MEL-5): 810 nM; IC50 (UACC-62): 750 nM; IC50 (A498): 860 nM; IC50 (SK-MEL-28): 980 nM
[C-]#[N+]C(=C\c1ccc(O)cc1)/C(=C/c1ccc(OC)cc1)[N+]#[C-],–,inactive,inactive,inactive,–,–,inactive,inactive,inactive,–,inactive,inactive,inactive,inactive,–,inactive,inactive,–,–,–,–
[C-]#[N+]C(=C\c1ccc(OC)cc1)/C(=C/c1ccc(OC)cc1)[N+]#[C-],–,inactive,inactive,inactive,–,–,inactive,inactive,inactive,–,inactive,inactive,inactive,inactive,–,inactive,inactive,–,–,–,–
COc1ccc(/C=C(NC=O)/C(=C/c2ccc(O)cc2)NC=O)cc1,–,–,–,–,–,–,–,–,–,–,–,–,–,–,–,–,–,2130,> 2500,1840,IC50 (MOLT-4): 1810 nM; IC50 (U-251): > 2500 nM; IC50 (ACHN): 1370 nM; IC50 (SF-295): > 2500 nM; IC50 (HOP-92): > 2500 nM; IC50 (SK-MEL-5): > 2500 nM; IC50 (UACC-62): > 2500 nM; IC50 (A498): 1720 nM; IC50 (SK-MEL-28): 2030 nM
COc1ccc(/C=C(NC=O)/C(=C/c2ccc(OS(=O)(=O)O)cc2)NC=O)cc1,inactive,inactive,inactive,inactive,inactive,inactive,inactive,inactive,inactive,inactive,inactive,inactive,inactive,inactive,inactive,inactive,inactive,–,–,–,–
